Measured values from publication PMC5152947 (Journal of molecular structure, 2016).
Several values for one entry are separate records, joined by “and”; a condition that tells them apart may be missing. Equal values may be shown once. Read-outs that look alike come from different tables or passages of the source.

Columns and labels:
[1] = system: Caco-2 (human epithelial colorectal adenocarcinoma) cells; assay: Cytotoxicity assay; conditions: for TI (therapeutic index) = (IC50)CCD-18Co/(IC50)cancer cells, Caco-2: 72 h; for IC50: read-out: IC50 Caco-2
[2] = target: human serum albumin (HSA) (Homo sapiens, UniProt P02768); assay: Fluorescence quenching titration of human serum albumin; type: binding; conditions: for static quenching constant KS: combined quenching analysis
human serum albumin (HSA), sequence (P02768 25-609): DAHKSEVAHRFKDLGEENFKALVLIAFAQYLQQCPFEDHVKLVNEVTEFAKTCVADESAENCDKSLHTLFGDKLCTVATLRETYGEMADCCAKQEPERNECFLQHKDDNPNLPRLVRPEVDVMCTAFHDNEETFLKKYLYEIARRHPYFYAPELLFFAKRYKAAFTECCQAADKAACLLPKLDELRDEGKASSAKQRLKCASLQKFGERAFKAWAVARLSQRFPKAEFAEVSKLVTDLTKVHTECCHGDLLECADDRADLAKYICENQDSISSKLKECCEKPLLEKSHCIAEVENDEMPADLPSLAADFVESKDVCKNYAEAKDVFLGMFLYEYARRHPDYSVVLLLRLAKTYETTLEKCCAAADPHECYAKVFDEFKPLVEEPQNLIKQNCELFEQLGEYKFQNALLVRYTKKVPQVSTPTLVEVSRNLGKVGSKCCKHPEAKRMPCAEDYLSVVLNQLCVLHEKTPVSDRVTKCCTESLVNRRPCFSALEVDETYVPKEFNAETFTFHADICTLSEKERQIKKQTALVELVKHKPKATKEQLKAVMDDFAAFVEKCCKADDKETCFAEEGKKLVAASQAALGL

[3] = system: CCD-18Co (human colon fibroblasts); assay: Cytotoxicity assay; type: cell-based; conditions: read-out: IC50 CCD-18Co
[4] = system: HCT-116 (human colon carcinoma) cells; assay: Cytotoxicity assay; type: cell-based; conditions: for TI (therapeutic index) = (IC50)CCD-18Co/(IC50)cancer cells, HCT-116: 72 h; for IC50: read-out: IC50 HCT-116
[5] = system: supercoiled pBR322 plasmid DNA; assay: Chemical nuclease activity, agarose gel electrophoresis; type: biochemical; conditions: 50 and 100 μM, 1 h, 37 °C
In short: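 Supercoiled pBR322 (0.1 mg/mL) was incubated 1 h with complex in Tris buffer (50 mM Tris, 18 mM NaCl, pH 8.2), in the dark or under UV exposure, aerobic. Loading buffer quench, then 1% agarose gel in TBE (pH 8.2) at 70 V for 1 h. Gels stained with ethidium bromide ([…], 30 min), imaged under UV, and scored for nicked Form II.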

Row | Molecule | TI (therapeutic index) = (IC50)CCD-18Co/(IC50)cancer cells, Caco-2 [1] | IC50 ([1]; 24 h incubation) [µM] | IC50 ([1]; 48 h incubation) [µM] | IC50 ([1]; 72 h incubation) [µM] | Modified Stern-Volmer K ([2]; 298 K) [M⁻¹] | Modified Stern-Volmer f (fraction of fluorophore initially accessible) ([2]; 298 K) | Scatchard K ([2]; 298 K) [M⁻¹] | Scatchard n (number of binding sites) ([2]; 298 K) | Modified Stern-Volmer K ([2]; 303 K) [M⁻¹] | Modified Stern-Volmer f (fraction of fluorophore initially accessible) ([2]; 303 K) | Scatchard K ([2]; 303 K) [M⁻¹] | Scatchard n (number of binding sites) ([2]; 303 K) | IC50 ([3]; 24 h incubation, normal cells) [µM] | IC50 ([3]; 48 h incubation, normal cells) [µM] | IC50 ([3]; 72 h incubation, normal cells) [µM] | TI (therapeutic index) = (IC50)CCD-18Co/(IC50)cancer cells, HCT-116 [4] | IC50 ([4]; 24 h incubation) [µM] | IC50 ([4]; 48 h incubation) [µM] | IC50 ([4]; 72 h incubation) [µM] | cleavage of pBR322 DNA [5] | other results
1 | Ga(PhATSC)3·H2O [Complex 3] | 0.97 | 78.7 ± 5.3 | 58 ± 1.5 | 44.1 ± 3.6 | 302000 | 0.93 | 26300 | 0.96 | 231000 | 1.1 | 20800 | 1.1 | 80.9 ± 2.6 | 59.2 ± 2.6 | 42.9 ± 1.3 | 1.33 | 79 ± 1.1 | 56 ± 1.7 | 32.1 ± 2.4 | both the Form II and Form III (linear DNA) being present | static quenching constant KS ([2]; 298 K): 20400 M⁻¹; static quenching constant KS ([2]; 303 K): 33500 M⁻¹; Modified Stern-Volmer K ([2]; 308 K): 325000 M⁻¹; Modified Stern-Volmer f (fraction of fluorophore initially accessible) ([2]; 308 K): 1.0; Scatchard K ([2]; 308 K): 28800 M⁻¹; Scatchard n (number of binding sites) ([2]; 308 K): 1.1
2 | Ga(EtATSC)3·0.25C2H5OH [Complex 2] | 5 and 5.14 | 23.1 ± 2.1 | 18.7 ± 1.7 | 11.6 ± 1.1 | 308000 | 1.1 | 29700 | 1.1 | 169000 | 1.3 | 17600 | 1.1 | 78.6 ± 2.1 | 60.6 ± 2 | 59.5 ± 2.5 | 1.98 | 49.9 ± 2.5 | 43.6 ± 2.1 | 30.1 ± 1.1 | cleavage of the DNA occurred | 
3 | COc1cc([C@@H]2c3cc4c(cc3[C@@H](O[C@@H]3O[C@@H]5CO[C@@H](C)O[C@H]5[C@H](O)[C@H]3O)[C@H]3COC(=O)[C@H]23)OCO4)cc(OC)c1O [Etoposide, reference compound] | 2.71 |  |  |  |  |  |  |  |  |  |  |  |  |  |  | 3.07 |  |  |  |  | IC50 ([1]; Homo sapiens, Caco-2, 24 h): 23 ± 0.9 µM; IC50 ([1]; Homo sapiens, Caco-2, 48 h): 18.9 ± 1.6 µM; IC50 ([1]; Homo sapiens, Caco-2, 72 h): 16.2 ± 1.7 µM; IC50 ([3]; Homo sapiens, CCD-18Co, 24 h): 51.2 ± 1.1 µM; IC50 ([3]; Homo sapiens, CCD-18Co, 48 h): 48.7 ± 3.1 µM; IC50 ([3]; Homo sapiens, CCD-18Co, 72 h): 43.9 ± 1.8 µM; IC50 ([4]; Homo sapiens, HCT-116, 24 h): 28.9 ± 2 µM; IC50 ([4]; Homo sapiens, HCT-116, 48 h): 26.9 ± 1.5 µM; IC50 ([4]; Homo sapiens, HCT-116, 72 h): 14.3 ± 1.4 µM
